The values below come from ChEMBL document CHEMBL1221294, “Novel nucleosides as potent influenza viral inhibitors” (Bioorg Med Chem, 2010).

Molecules are shown by their SMILES. In brackets after ≈: the same amount, converted by molar mass. Activity calls are given as the source filed them. The rule behind the calls is not given here. Bounds are passed on as bounds.

Experiment [1] has as its system Influenza A virus. As to the kind of experiment: Antiviral activity against Influenza A virus H5N1 Vietnam/1203/2004H infected in MDCK cells at up to 100 uM. It counts as functional, organism-based. The conditions noted are these: A/Viet Nam/1203/2004(H5N1).
The test system of experiment [2] is Influenza B virus. As to the kind of experiment: Antiviral activity against Influenza B virus Florida/4/2006 infected in MDCK cells at up to 100 uM. It counts as functional, cell-based. The following applies: B/Florida/4/2006.
The subject of experiment [3] is MDCK. As to the kind of experiment: Cytotoxicity against MDCK cells. It counts as cell-based. The following applies: Canis lupus familiaris. In outline: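 Run in MDCK cells, two uninfected toxicity-control wells per compound concentration alongside the infected wells. Neutral red uptake in these wells is read spectrophotometrically to give an NR IC50. The wells are also examined microscopically against untreated normal cells for enlargement, granularity, rounding, detachment and similar changes. The IC50 from these observations is derived by regression analysis.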

Experiment [4] relates to Influenza B virus. The experiment in a line: Antiviral activity against Influenza B virus Florida/4/2006 infected in MDCK cells. The class given is functional, cell-based. The following applies: B/Florida/4/2006, MDCK.
Experiment [5] deals with Influenza A virus. As to the kind of experiment: Antiviral activity against Influenza A virus H5N1 Vietnam/1203/2004H infected in MDCK cells. The class given is functional, organism-based. The following applies: A/Viet Nam/1203/2004(H5N1).
The subject of experiment [6] is Influenza A virus. The experiment in a line: Antiviral activity against Influenza A virus H5N1 Vietnam/1203/2004H infected in MDCK cells assessed as reduction of virus-induced cytopathogenicity by confocal microscopic analysis. It counts as functional, organism-based. The conditions noted are these: A/Viet Nam/1203/2004(H5N1).
Experiment [7] concerns Influenza A virus. As to the kind of experiment: Antiviral activity against Influenza A virus H5N1 Vietnam/1203/2004H infected in MDCK cells assessed as reduction of viral yeild. The class given is functional. The conditions noted are these: A/Viet Nam/1203/2004(H5N1).
Experiment [8] concerns Influenza B virus. As to the kind of experiment: Antiviral activity against Influenza B virus Florida/4/2006 infected in MDCK cells assessed as increase of neutral red uptake. The following applies: B/Florida/4/2006, MDCK. It counts as functional, cell-based. In outline:
(§1)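 Neutral red dye uptake read-out run in MDCK cells. Cells not damaged by virus take up more dye, which is measured on a microplate reader. The EC50 is derived from dye uptake.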

For experiment [9], the system named is Influenza B virus. As to the kind of experiment: Antiviral activity against Influenza B virus Florida/4/2006 infected in MDCK cells assessed as reduction of virus-induced cytopathogenicity by confocal microscopic analysis. The conditions noted are these: B/Florida/4/2006, MDCK. The class given is functional, cell-based. (In general: Protection from cytopathic effect is a common read-out in antiviral testing.)

Experiment [10] in a line: Selectivity index, IC50 for MDCK cells to EC50 for Influenza B virus Florida/4/2006 infected in MDCK cells assessed as reduction of virus-induced cytopathogenicity by confocal microscopic analysis. The class given is functional. The method, boiled down: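 CPE inhibition in MDCK cells, scored microscopically. At each concentration, two uninfected treated wells are examined for morphology changes against normal control cells: enlargement, granularity, ragged edges, filmy appearance, rounding or detachment. Cytotoxic IC50 is found by regression analysis. SI = IC50/EC50.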

The nature of experiment [11]: Selectivity index, IC50 for MDCK cells to EC50 for Influenza B virus Florida/4/2006 infected in MDCK cells assessed as increase of neutral red uptake. The class given is functional. In outline: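 Run in MDCK cells. Antiviral EC50 comes from neutral red uptake, since undamaged cells take up more dye, read on a microplate reader. Cytotoxicity uses neutral red in uninfected, compound-treated toxicity control wells run alongside, read spectrophotometrically to give NR IC50. SI = IC50/EC50.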

The subject of experiment [12] is Influenza B virus. As to the kind of experiment: Antiviral activity against Influenza B virus Florida/4/2006 infected in MDCK cells assessed as reduction of viral yeild. It counts as functional. The conditions noted are these: B/Florida/4/2006, MDCK.
Experiment [13] relates to Influenza A virus. As to the kind of experiment: Antiviral activity against Influenza A virus H5N1 Vietnam/1203/2004H infected in MDCK cells assessed as increase of neutral red uptake. It counts as functional, organism-based. The conditions noted are these: A/Viet Nam/1203/2004(H5N1). The method, boiled down:
as §1

The nature of experiment [14]: Selectivity index, IC50 for MDCK cells to EC90 for Influenza B virus Florida/4/2006 infected in MDCK cells assessed as reduction of viral yield. It counts as functional. The method, boiled down:
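Retest in MDCK cells of compounds active by neutral red, with virus yield reduction measured on the same plate as CPE inhibition. A known active drug is the parallel positive control. EC90 is the concentration lowering virus yield by 1 log10. SI is the ratio of cytotoxic IC50 to EC90.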

For `C[C@]1(O)[C@@H](CO)O[C@H](n2cnc3c(O)ncnc32)[C@]1(C)F`, the outcome in [1] and in [2] was inactive.

With `CCOc1ncnc2c1ncn2[C@H]1O[C@H](COC(=O)c2ccccc2)[C@](C)(OC(C)=O)[C@@]1(C)F`, the outcome in experiment [1] and in experiment [2] was inactive.

Usually IC50 stands for the concentration that inhibits the measured activity by half. A high value points to weaker potency. By EC50 is commonly meant the concentration at which the effect is half-maximal. On to `CC(=O)O[C@@]1(C)[C@@H](COC(=O)c2ccccc2)O[C@@H](n2cnc3c(NCc4ccco4)ncnc32)[C@]1(C)F`, for which the IC50 in [3] was > 100 µg/mL. For the same molecule, the 50% effective concentration (EC50) stood at 32 µg/mL (≈ 61.1 µM) in experiment [4] and 31 µg/mL (≈ 59.2 µM) in experiment [5].

In the case of `CC(=O)O[C@@]1(C)[C@@H](COC(=O)c2ccccc2)O[C@@H](n2cnc3c(N4CCN(C)CC4)ncnc32)[C@]1(C)F`, in experiment [3], the IC50 was > 100 µg/mL. In addition, the EC50 in [4] was 42 µg/mL (≈ 79.8 µM); in experiment [5], > 100 µg/mL.

With `C[C@]1(O)[C@@H](CO)O[C@H](n2cnc3c(N4CCOCC4)ncnc32)[C@]1(C)F`, the result in experiment [1] and in experiment [2] was inactive.

For the molecule `CC(=O)O[C@@]1(C)[C@@H](COC(=O)c2ccccc2)O[C@@H](n2cnc3c(NC4CC4)ncnc32)[C@]1(C)F`, in [3], the IC50 was > 100 µg/mL. Further, the EC50 in experiment [4] came to 20 µg/mL (≈ 41.4 µM); in experiment [5], 50 µg/mL (≈ 103 µM).

For `CC(=O)O[C@@]1(C)[C@@H](COC(=O)c2ccccc2)O[C@H](n2cnc3c(NCC4CC4)ncnc32)[C@]1(C)F`, the result in [1] and in experiment [2] was inactive.

Turning to `CC(=O)O[C@@]1(C)[C@@H](COC(=O)c2ccccc2)O[C@H](n2cnc3c(NCc4ccco4)ncnc32)[C@]1(C)F`, the outcome in experiment [1] and in experiment [2] was inactive.

With `CC(=O)O[C@@]1(C)[C@@H](COC(=O)c2ccccc2)O[C@H](n2cnc3c(N4CCN(C)CC4)ncnc32)[C@]1(C)F`, the result in [1] and in experiment [2] was inactive.

On to `CC(=O)O[C@@]1(C)[C@@H](COC(=O)c2ccccc2)O[C@@H](n2cnc3c(NCC4CC4)ncnc32)[C@]1(C)F`, for which, in experiment [3], the IC50 is > 100 µg/mL. For the same molecule, the EC50 in [4] worked out at 17 µg/mL (≈ 34.2 µM); in [5] it was 32 µg/mL (≈ 64.3 µM).

With `CC(=O)O[C@@]1(C)[C@@H](COC(=O)c2ccccc2)O[C@H](n2cnc3c(NCc4ccc(F)cc4)ncnc32)[C@]1(C)F`, the result in experiment [1] and in experiment [2] was inactive.

As to `C[C@]1(F)[C@@H](n2cnc3c(N)ncnc32)O[C@H](CO)[C@@]1(C)O`, the outcome in experiment [1] and in [2] was inactive.

For the molecule `CC(=O)O[C@@]1(C)[C@@H](COC(=O)c2ccccc2)O[C@H](n2cnc3c(N4CCOCC4)ncnc32)[C@]1(C)F`, the result in experiment [1] and in [2] was inactive.

As for `C[C@]1(O)[C@@H](CO)O[C@H](n2cnc3c(NC4CCC4)ncnc32)[C@]1(C)F`, the outcome in experiment [1] and in experiment [2] was inactive.

With `C[C@]1(O)[C@@H](CO)O[C@H](n2cnc3c(NCC4CC4)ncnc32)[C@]1(C)F`, the outcome in experiment [1] and in [2] was inactive.

`CC(=O)O[C@@]1(C)[C@@H](COC(=O)c2ccccc2)O[C@@H](n2cnc3c(NC4CCC4)ncnc32)[C@]1(C)F`: the IC50 in [3] is > 100 µg/mL. The 50% effective concentration (EC50) in experiment [4] was determined as 27 µg/mL (≈ 54.3 µM); in [5] it was 23 µg/mL (≈ 46.2 µM).

Turning to `CC(=O)O[C@]1(C)[C@@H](COC(=O)c2ccccc2)O[C@@H](n2cnc3c(Cl)ncnc32)[C@]1(C)F`, the IC50 in experiment [3] was > 100 µg/mL. The 50% effective concentration (EC50) in experiment [4] and in experiment [5] was > 100 µg/mL each time.

Consider `CC(=O)O[C@@]1(C)[C@@H](COC(=O)c2ccccc2)O[C@H](n2cnc3c(Cl)ncnc32)[C@]1(C)F`, for which the outcome in experiment [1] and in [2] was inactive.

Take `C[C@]1(O)[C@@H](CO)O[C@H](n2cnc3c(NCc4ccco4)ncnc32)[C@]1(C)F`: the outcome in experiment [1] and in experiment [2] was inactive.

Turning to `CCOc1ncnc2c1ncn2[C@@H]1O[C@H](COC(=O)c2ccccc2)[C@](C)(OC(C)=O)[C@@]1(C)F`, the 50% inhibitory concentration (IC50) in experiment [3] was > 100 µg/mL. In addition, the half-maximal effective concentration (EC50) in [4] is > 100 µg/mL; in experiment [5] it was 48 µg/mL (≈ 102 µM).

Consider `CC(=O)O[C@@]1(C)[C@@H](COC(=O)c2ccccc2)O[C@H](n2cnc3c(NC4CC4)ncnc32)[C@]1(C)F`, for which the outcome in experiment [1] and in experiment [2] was inactive.

For the molecule `CC(=O)O[C@@]1(C)[C@@H](COC(=O)c2ccccc2)O[C@@H](n2cnc3c(N4CCOCC4)ncnc32)[C@]1(C)F`, the half-inhibitory concentration (IC50) in experiment [3] was > 100 µg/mL. The EC50 in experiment [4] worked out at 25 µg/mL (≈ 48.7 µM); in [5] it was 24 µg/mL (≈ 46.7 µM).

As to `C[C@]1(O)[C@@H](CO)O[C@H](n2cnc3c(NCc4ccc(F)cc4)ncnc32)[C@]1(C)F`, the result in experiment [1] and in experiment [2] was inactive.

The term EC90 denotes the concentration at which the effect reaches the 90% level. For the molecule `CC(=O)O[C@@]1(C)[C@@H](COC(=O)c2ccccc2)O[C@@H](n2cnc3c(Cl)ncnc32)[C@]1(C)F`, the EC50 in experiment [6] was determined as 1.26 µg/mL (≈ 2.72 µM); in experiment [8], 1.2 µg/mL (≈ 2.59 µM); in experiment [9], 1.2 µg/mL (≈ 2.59 µM); in experiment [4], 3.7 µg/mL (≈ 7.99 µM); in [13] it was 1.76 µg/mL (≈ 3.8 µM); in experiment [5] it was 7.1 µg/mL (≈ 15.3 µM). Also, the EC90 in [7] stood at 4.4 µg/mL (≈ 9.51 µM); in [12], 6.3 µg/mL (≈ 13.6 µM). Moreover, the results for the “Ratio IC50/EC50” value in experiment [10], in experiment [11] and in [14] were 15, 15 and 2.9, respectively. In addition, the midpoint of inhibition in experiment [3], the IC50, lay at 18 µg/mL (≈ 38.9 µM).

`C[C@]1(F)[C@H](n2cnc3c(N)ncnc32)O[C@H](CO)[C@@]1(C)O`: the 50% inhibitory concentration (IC50) in [3] is > 100 µg/mL. In addition, the EC50 in experiment [4] and in experiment [5] was > 100 µg/mL throughout.

As to `CC(=O)O[C@@]1(C)[C@@H](COC(=O)c2ccccc2)O[C@@H](n2cnc3c(O)ncnc32)[C@]1(C)F`, the IC50 in [3] was > 100 µg/mL. The results for the EC50 in [4] and in experiment [5] were 65 µg/mL (≈ 146 µM) and 33 µg/mL (≈ 74.3 µM), respectively.

In the case of `C[C@]1(O)[C@@H](CO)O[C@H](n2cnc3c(NC4CC4)ncnc32)[C@]1(C)F`, the result in experiment [1] and in experiment [2] was inactive.

Regarding `CC(=O)O[C@]1(C)[C@@H](COC(=O)c2ccccc2)O[C@H](n2cnc3c(Cl)ncnc32)[C@]1(C)F`, the result in experiment [1] and in experiment [2] was inactive.

For `CC(=O)O[C@@]1(C)[C@@H](COC(=O)c2ccccc2)O[C@H](n2cnc3c(NC4CCC4)ncnc32)[C@]1(C)F`, the result in experiment [1] and in experiment [2] was inactive.

Regarding `CC(=O)O[C@@]1(C)[C@@H](COC(=O)c2ccccc2)O[C@H](n2cnc3c(O)ncnc32)[C@]1(C)F`, the result in experiment [1] and in experiment [2] was inactive.

With `CC(=O)O[C@@]1(C)[C@@H](COC(=O)c2ccccc2)O[C@@H](n2cnc3c(NCc4ccc(F)cc4)ncnc32)[C@]1(C)F`, inhibition in [3] was half-maximal at 36 µg/mL (≈ 65.3 µM) (IC50). For the same molecule, the results for the half-maximal effective concentration (EC50) in experiment [4] and in experiment [5] were 30 µg/mL (≈ 54.4 µM) and 32 µg/mL (≈ 58 µM), respectively.

Consider `CCOc1ncnc2c1ncn2[C@H]1O[C@H](CO)[C@](C)(O)[C@@]1(C)F`, for which the outcome in [1] and in experiment [2] was inactive.

For `CN1CCN(c2ncnc3c2ncn3[C@H]2O[C@H](CO)[C@](C)(O)[C@@]2(C)F)CC1`, the outcome in experiment [1] and in [2] was inactive.
